Experimental data from ChEMBL document CHEMBL3352075, “Discovery of potent 1H-imidazo[4,5-b]pyridine-based c-Met kinase inhibitors via mechanism-directed structural optimization” (Bioorg Med Chem Lett, 2015).

Columns and labels:
[1] = target: Insulin-like growth factor 1 receptor (Homo sapiens) (UniProt P08069); test: Inhibition of IGF1R (unknown origin) at 1 uM by ELISA method
How it was run: (§1)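 Kinase profiling by ELISA kinase assay across a panel of tyrosine kinases, each tested at a single 1.0 µM compound concentration. Read-out is percent inhibition rate.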

[2] = Antiproliferative activity against human EBC1 cells after 72 hrs by sulforhodamine B assay; conditions: EBC-1, 72 h
[3] = target: Vascular endothelial growth factor receptor 1 (Homo sapiens) (UniProt P17948); test: Inhibition of FLT1 (unknown origin) at 1 uM by ELISA method; how it was run: as §1
[4] = target: Platelet-derived growth factor receptor alpha (Homo sapiens) (UniProt P16234); test: Inhibition of PDGFRalpha (unknown origin) at 1 uM by ELISA method; how it was run: as §1
[5] = target: Macrophage-stimulating protein receptor (Homo sapiens) (UniProt Q04912); test: Inhibition of RON (unknown origin) at 0.1 uM by ELISA method
[6] = target: Tyrosine-protein kinase receptor UFO (Homo sapiens) (UniProt P30530); test: Inhibition of AXL (unknown origin) at 0.1 uM by ELISA method
[7] = target: Fibroblast growth factor receptor 1 (Homo sapiens) (UniProt P11362); conditions: 10 nM
[8] = target: Hepatocyte growth factor receptor (Homo sapiens, UniProt P08581); test: Inhibition of recombinant c-Met (unknown origin) using poly (Glu,Tyr)4:1 substrate incubated for 60 mins by ELISA method
[9] = target: Macrophage-stimulating protein receptor (Homo sapiens) (UniProt Q04912); test: Inhibition of RON (unknown origin) at 1 uM by ELISA method; how it was run: as §1
[10] = target: Tyrosine-protein kinase receptor UFO (Homo sapiens) (UniProt P30530); test: Inhibition of AXL (unknown origin) at 1 uM by ELISA method; how it was run: as §1
[11] = target: Fibroblast growth factor receptor 1 (Homo sapiens) (UniProt P11362); test: Inhibition of FGFR1 (unknown origin) at 1 uM by ELISA method; how it was run: as §1
[12] = target: Fibroblast growth factor receptor 2 (Homo sapiens) (UniProt P21802); test: Inhibition of FGFR2 (unknown origin) at 1 uM by ELISA method; how it was run: as §1
[13] = target: ALK tyrosine kinase receptor (Homo sapiens) (UniProt Q9UM73); test: Inhibition of ALK (unknown origin) at 1 uM by ELISA method; how it was run: as §1
[14] = target: Platelet-derived growth factor receptor beta (Homo sapiens) (UniProt P09619); test: Inhibition of PDGFRbeta (unknown origin) at 1 uM by ELISA method; how it was run: as §1
[15] = target: Receptor tyrosine-protein kinase erbB-4 (Homo sapiens) (UniProt Q15303); test: Inhibition of ErbB4 (unknown origin) at 1 uM by ELISA method; how it was run: as §1
[16] = target: Vascular endothelial growth factor receptor 2 (Homo sapiens) (UniProt P35968); conditions: at 1 µM
[17] = target: Proto-oncogene tyrosine-protein kinase Src (Homo sapiens) (UniProt P12931); conditions: at 1 µM
[18] = target: Tyrosine-protein kinase ABL1 (Homo sapiens) (UniProt P00519); conditions: at 1 µM

Sequence of Insulin-like growth factor 1 receptor (Homo sapiens) (P08069 31-736 limits assumed): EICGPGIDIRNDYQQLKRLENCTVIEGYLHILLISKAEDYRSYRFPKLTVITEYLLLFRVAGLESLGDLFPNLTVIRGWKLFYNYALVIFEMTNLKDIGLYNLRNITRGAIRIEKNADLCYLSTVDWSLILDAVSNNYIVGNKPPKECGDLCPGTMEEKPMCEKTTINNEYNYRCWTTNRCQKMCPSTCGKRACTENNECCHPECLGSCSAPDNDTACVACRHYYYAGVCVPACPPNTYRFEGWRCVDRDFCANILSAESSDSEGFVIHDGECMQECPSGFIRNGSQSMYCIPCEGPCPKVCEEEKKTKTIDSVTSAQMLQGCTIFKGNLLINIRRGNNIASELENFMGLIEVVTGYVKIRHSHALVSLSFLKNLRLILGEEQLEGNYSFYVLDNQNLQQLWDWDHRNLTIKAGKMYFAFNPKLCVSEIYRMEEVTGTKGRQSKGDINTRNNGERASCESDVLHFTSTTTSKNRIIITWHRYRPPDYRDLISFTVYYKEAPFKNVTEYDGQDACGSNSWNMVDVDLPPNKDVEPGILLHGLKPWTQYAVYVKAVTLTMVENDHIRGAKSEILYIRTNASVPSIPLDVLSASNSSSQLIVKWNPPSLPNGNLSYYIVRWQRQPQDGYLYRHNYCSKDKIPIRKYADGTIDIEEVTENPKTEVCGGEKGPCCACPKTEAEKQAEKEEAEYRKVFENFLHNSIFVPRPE
Sequence of Insulin-like growth factor 1 receptor (Homo sapiens) (P08069 741-1367 limits assumed): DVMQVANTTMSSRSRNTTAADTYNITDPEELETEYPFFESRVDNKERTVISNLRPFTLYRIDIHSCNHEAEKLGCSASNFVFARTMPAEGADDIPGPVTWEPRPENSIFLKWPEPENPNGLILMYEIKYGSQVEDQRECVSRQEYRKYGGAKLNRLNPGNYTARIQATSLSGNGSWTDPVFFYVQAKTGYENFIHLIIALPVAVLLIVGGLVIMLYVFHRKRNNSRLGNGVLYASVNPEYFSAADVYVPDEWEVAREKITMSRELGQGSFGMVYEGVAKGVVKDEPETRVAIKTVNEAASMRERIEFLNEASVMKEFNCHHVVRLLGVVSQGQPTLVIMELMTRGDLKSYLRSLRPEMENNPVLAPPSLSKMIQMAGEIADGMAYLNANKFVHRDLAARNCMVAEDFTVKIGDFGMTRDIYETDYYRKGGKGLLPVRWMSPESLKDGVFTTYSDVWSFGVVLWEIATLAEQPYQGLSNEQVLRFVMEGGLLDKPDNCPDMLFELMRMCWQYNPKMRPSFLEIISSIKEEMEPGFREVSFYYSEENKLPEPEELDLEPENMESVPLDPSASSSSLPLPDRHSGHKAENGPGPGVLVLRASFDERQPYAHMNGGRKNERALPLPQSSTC
Sequence of Macrophage-stimulating protein receptor (Homo sapiens) (Q04912 25-304 limits assumed): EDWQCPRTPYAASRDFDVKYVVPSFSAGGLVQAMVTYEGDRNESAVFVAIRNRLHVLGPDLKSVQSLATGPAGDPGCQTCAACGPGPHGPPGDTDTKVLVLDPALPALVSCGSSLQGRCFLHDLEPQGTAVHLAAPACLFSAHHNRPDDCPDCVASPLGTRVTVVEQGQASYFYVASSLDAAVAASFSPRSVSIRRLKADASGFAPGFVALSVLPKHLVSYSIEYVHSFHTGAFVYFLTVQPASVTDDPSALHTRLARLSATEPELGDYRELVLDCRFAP
Sequence of Macrophage-stimulating protein receptor (Homo sapiens) (Q04912 310-1400 limits assumed): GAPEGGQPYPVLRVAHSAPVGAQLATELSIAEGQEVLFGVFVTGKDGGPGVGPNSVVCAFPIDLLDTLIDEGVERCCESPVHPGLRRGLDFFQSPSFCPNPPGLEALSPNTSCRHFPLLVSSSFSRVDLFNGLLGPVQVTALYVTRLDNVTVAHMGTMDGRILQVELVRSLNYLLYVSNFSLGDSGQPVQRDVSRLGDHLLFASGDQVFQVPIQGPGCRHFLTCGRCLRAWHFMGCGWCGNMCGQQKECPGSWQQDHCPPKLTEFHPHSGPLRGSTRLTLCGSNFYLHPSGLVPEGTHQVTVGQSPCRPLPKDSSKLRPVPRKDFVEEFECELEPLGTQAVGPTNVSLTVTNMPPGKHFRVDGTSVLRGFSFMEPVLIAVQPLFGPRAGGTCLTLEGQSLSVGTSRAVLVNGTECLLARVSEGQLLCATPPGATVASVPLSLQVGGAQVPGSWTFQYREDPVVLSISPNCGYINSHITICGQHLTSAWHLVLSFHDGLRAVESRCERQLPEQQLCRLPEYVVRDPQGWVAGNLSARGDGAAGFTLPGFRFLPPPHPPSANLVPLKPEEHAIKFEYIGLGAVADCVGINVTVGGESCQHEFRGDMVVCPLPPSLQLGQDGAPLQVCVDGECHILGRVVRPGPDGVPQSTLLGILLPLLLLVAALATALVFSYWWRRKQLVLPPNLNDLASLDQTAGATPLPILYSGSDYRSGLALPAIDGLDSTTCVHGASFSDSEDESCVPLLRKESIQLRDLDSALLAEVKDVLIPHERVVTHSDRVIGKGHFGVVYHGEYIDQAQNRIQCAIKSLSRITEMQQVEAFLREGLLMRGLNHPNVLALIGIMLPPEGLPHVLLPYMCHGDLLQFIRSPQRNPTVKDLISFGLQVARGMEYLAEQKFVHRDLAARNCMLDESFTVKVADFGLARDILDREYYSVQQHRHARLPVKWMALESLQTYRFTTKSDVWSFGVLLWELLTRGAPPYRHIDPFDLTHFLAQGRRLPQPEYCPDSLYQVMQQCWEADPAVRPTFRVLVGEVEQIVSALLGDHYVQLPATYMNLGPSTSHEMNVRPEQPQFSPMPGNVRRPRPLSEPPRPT
Sequence of Fibroblast growth factor receptor 1 (Homo sapiens) (P11362 22-822 limits assumed): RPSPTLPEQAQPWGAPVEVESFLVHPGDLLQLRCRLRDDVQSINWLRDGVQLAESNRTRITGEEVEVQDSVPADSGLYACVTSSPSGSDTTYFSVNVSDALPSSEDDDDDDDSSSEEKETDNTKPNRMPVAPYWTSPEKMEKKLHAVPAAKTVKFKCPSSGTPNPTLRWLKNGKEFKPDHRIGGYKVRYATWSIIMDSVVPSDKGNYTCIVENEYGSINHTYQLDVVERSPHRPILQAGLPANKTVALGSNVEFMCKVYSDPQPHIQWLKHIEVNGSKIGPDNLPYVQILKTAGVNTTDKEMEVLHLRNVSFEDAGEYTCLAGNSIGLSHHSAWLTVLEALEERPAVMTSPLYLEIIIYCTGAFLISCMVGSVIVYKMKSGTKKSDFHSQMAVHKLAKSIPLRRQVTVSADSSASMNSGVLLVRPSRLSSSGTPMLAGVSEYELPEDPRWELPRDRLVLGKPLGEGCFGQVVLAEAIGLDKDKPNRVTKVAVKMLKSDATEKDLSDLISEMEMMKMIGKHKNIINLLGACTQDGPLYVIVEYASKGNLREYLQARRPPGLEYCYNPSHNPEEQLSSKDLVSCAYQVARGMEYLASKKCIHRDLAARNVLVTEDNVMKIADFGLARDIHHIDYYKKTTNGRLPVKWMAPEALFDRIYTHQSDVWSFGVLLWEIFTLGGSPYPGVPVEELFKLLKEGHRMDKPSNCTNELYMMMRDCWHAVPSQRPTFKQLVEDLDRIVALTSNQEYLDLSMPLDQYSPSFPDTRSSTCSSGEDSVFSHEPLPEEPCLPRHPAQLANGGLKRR
Sequence of Vascular endothelial growth factor receptor 1 (Homo sapiens) (P17948 whole entry): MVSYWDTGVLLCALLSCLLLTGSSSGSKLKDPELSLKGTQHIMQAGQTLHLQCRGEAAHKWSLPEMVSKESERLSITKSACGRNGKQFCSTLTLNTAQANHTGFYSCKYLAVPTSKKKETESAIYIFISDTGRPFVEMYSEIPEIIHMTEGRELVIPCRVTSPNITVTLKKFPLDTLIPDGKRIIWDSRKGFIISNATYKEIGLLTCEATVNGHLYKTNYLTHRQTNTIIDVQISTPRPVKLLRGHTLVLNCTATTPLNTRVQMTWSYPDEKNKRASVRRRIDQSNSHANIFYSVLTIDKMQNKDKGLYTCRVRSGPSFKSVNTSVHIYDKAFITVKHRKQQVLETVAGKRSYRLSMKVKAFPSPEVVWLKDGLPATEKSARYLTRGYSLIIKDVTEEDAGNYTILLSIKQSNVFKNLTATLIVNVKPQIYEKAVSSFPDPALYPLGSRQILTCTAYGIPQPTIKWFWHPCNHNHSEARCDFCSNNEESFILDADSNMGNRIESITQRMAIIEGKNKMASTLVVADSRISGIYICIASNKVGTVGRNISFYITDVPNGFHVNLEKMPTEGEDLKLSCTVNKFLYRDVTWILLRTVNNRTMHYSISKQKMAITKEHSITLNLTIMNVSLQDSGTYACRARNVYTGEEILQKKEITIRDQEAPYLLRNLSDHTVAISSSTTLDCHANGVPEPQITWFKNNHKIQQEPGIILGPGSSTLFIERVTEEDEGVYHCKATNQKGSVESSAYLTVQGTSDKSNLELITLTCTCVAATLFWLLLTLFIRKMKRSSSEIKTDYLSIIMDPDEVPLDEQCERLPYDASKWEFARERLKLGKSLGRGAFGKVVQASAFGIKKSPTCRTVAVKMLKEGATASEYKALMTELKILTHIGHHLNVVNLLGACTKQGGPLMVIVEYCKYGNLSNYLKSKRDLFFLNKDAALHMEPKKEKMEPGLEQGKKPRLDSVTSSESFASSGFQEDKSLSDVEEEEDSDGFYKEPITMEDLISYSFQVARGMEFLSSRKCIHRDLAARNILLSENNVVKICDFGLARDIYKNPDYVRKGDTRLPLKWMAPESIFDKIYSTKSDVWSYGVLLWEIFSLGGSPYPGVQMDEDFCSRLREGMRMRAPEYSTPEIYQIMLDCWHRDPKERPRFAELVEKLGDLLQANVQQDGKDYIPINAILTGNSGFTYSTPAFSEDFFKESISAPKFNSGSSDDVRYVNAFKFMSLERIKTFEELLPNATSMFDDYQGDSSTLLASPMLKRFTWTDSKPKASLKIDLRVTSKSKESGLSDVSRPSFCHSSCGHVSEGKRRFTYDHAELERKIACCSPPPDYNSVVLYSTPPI

## Nc1ncnc2c1c(-c1cccc(OCc3ccccc3)c1)cn2C1CC(CN2CCC2)C1 (stereo not drawn)
[1]
  inhibition: 56.6%

## Nc1c(Oc2ccc(NC(=O)C3(C(=O)Nc4ccc(F)cc4)CC3)cc2F)ccnc1NC(=O)CCl
[2]
  IC50: < 10 µM

## Nc1nccc(Oc2ccc(NC(=O)C3(C(=O)Nc4ccc(F)cc4)CC3)cc2F)c1NCC(=O)O
[2]
  IC50: < 10 µM

## CCN(CC)CCNC(=O)c1c(C)[nH]c(/C=C2\C(=O)Nc3ccc(F)cc32)c1C
[3]
  inhibition: 66.6%
[4]
  inhibition: 68.4%

## O=C(Nc1ccc(Oc2nc3c([nH]c(=O)n3CCN3CCNCC3)c3ncccc23)c(F)c1)c1cccn(-c2ccc(F)cc2)c1=O
[2]
  IC50: > 50 µM

## COc1cc2nccc(Oc3ccc(NC(=O)C4(C(=O)Nc5ccc(F)cc5)CC4)cc3)c2cc1OC
[5]
  inhibition: 100%
[6]
  inhibition: 100%

## O=C(Nc1ccc(Oc2nc3c([nH]c(=O)n3Cc3ccc(O)cc3)c3ncccc23)c(F)c1)c1cccn(-c2ccc(F)cc2)c1=O
[2]
  IC50: > 50 µM

## COc1cc(CCc2cc(NC(=O)c3ccc(N4C[C@@H](C)N[C@@H](C)C4)cc3)n[nH]2)cc(OC)c1
[7]
  inhibition: 95.1%

## CN1CCC(Cn2c(=O)[nH]c3c4ncccc4c(Oc4ccc(NC(=O)c5cccn(-c6ccc(F)cc6)c5=O)cc4F)nc32)CC1
[2]
  IC50: 19.8 µM

## O=C(Nc1ccc(F)cc1)C1(C(=O)Nc2ccc(Oc3ccnc4[nH]c(=O)[nH]c34)c(F)c2)CC1
[8]
  IC50: 0.209 µM
[2]
  IC50: 0.24 µM
[9]
  inhibition: 43.2%
[10]
  inhibition: 41.6%
[11]
  inhibition: 7.4%
[12]
  inhibition: 37.2%
[13]
  inhibition: 2.5%
[3]
  inhibition: 13.3%
[1]
  inhibition: 33.6%
[4]
  inhibition: 22.6%
[14]
  inhibition: 0%
[15]
  inhibition: 24.3%
[16]
  inhibition: 0%
[17]
  inhibition: 0%
[18]
  inhibition: 0%

## O=C(Nc1ccc(F)cc1)C1(C(=O)Nc2ccc(Oc3ccnc4c3nc3n4CCCC3)c(F)c2)CC1
[8]
  IC50: 0.26 µM
[2]
  IC50: > 10 µM
